Sampled rows, rich in hits. Any-hit rate of the full collection: about 6.7%.
PREPL inhibitor: PREPL enzyme inhibitors, primary screen, biochemical, fluorescence polarization | Prolyl endopeptidase-like (Homo sapiens), Q4J6C6 | recombinant PREPL, fluorescence polarization activity-based probe | actives 0.68% (n = 320,000) | AID 2751, 2010 | inhibition, % at 5.96 µM; in the data active = inhibition above about 43%
Target sequence (Q4J6C6 whole entry, looked up): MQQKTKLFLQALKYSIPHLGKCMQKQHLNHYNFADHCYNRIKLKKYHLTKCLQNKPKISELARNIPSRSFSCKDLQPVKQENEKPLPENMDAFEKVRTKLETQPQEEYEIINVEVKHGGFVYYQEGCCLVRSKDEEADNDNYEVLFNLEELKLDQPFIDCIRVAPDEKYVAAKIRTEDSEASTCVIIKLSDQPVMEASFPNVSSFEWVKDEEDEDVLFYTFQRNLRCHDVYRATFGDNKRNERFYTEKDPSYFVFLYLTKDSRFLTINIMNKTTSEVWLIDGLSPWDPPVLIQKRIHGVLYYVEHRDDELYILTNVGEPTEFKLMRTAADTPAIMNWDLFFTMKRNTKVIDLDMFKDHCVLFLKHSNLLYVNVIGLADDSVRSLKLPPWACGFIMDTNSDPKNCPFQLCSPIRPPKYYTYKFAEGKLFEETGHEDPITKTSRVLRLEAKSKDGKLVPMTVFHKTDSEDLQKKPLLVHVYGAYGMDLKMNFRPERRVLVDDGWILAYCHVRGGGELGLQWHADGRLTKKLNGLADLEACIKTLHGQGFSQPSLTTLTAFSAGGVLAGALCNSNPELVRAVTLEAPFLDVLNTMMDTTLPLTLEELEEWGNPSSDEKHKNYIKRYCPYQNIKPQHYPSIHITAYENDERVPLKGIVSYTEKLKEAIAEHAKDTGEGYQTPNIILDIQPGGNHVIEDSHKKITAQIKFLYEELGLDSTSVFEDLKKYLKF
CHOP inh: inhibitors of CHOP promoter induction, primary screen, cell-based, unfolded protein response, luciferase reporter; CHO-K1 CHOP-promoter luciferase, tunicamycin-induced, 15-18 h; inhibition, % at 10 µM; actives 3.8% (n = 220,000); AID 2732, 2010;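 active = compounds that reduced the stress-induced luciferase reporter signal by more than about 70% of percent inhibition, limit read from the data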
GRIN3A LBD mod: binders of NR3A ligand-binding domain, primary screen, biophysical, differential scanning fluorimetry, uHTS; Glutamate receptor ionotropic, NMDA 3A (GRIN3A) ligand-binding domain; NR3A LBD differential scanning fluorimetry, Tm shift; 0% = protein alone, 100% = glycine-bound protein; Tm shift relative to glycine control, % at 25 µM; actives 2.5% (n = 340,000); AID 1259313, 2017;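 active = melting temperature shift of at least 10% of the positive control shift, at one fixed dose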
Beta apoptosis: inhibitors of cytokine-induced beta cell apoptosis, primary screen, luminescence; INS-1E cytokine-induced death, ATP luminescence, 48 h; percent of positive-control rescue, neutral wells zero; protection from apoptosis, % (test concentration not listed); actives 0.8% (n = 300,000);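 active = Every replicate reaches about 75%, or at least half do and their mean reaches it too, limit read from the data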;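 also: higher means more ATP so stronger rescue from cytokine killing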
CSC inhib: cancer stem cell viability inhibitors, primary screen, luminescence; cancer stem cell-like cells viability; inhibition, % at 7.5 µM; actives 1.1% (n = 300,000); in the data active = inhibition above about 75%; tested in HMLE shEcad cells
T cruzi repl: inhibitors of intracellular T. cruzi growth, primary screen, luminescence, NIH3T3 host cells. actives 1.4% (n = 300,000). inhibition, % (test concentration not listed). T. cruzi beta-gal in NIH3T3, 90 h. AID 1885, 2009;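 active = mean inhibition across valid replicates above about 55%, limit read from the data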;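 also: signal also drops with host cell toxicity which is not excluded here; higher percent means less beta-gal luminescence so fewer parasites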
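System: Mouse NIH/3T3 fibroblasts infected with β-gal-expressing T. cruzi Tulahuen C4 | Quantity: NIH/3T3 cells, 5,000 per well | Reagent: 5000 reporter trypomastigotes per well | Dosing: Compound pinned at 50 nL/well, DMSO | Schedule: 3 h host attachment, then at least 90 h co-culture | Detection: GalScreen luminescence, 60 min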
Hits are given with their value; - = inactive; . = not tested or not shown.

SMILES	PREPL inhibitor	CHOP inh	GRIN3A LBD mod	Beta apoptosis	CSC inhib	T cruzi repl
Cc1ccc(S(=O)(=O)NNC(=O)c2cc(C)cs2)cc1	-	-	-	-	-	-
CCSc1ncc(/C=N/Nc2ccc([N+](=O)[O-])cc2)n1C	-	78	-	.	-	-
CN1/C(=C\C(=O)c2cncc(Br)c2)C(C)(C)c2ccccc21	-	-	-	101	-	-
O=[N+]([O-])c1cccc(NC(=S)Nc2nc(-c3ccc(Cl)cc3Cl)cs2)c1	-	.	.	-	93	-
CCC(C)NS(=O)(=O)c1ccc(NC(=O)c2cccs2)cc1 (centres undefined)	-	-	-	-	-	-
Nc1ccc(S(=O)(=O)N2CCC(Cc3ccccc3)CC2)cc1	-	.	-	-	-	-
COc1ccc(-c2csc(N(CCCN3CCOCC3)C(=O)CCl)n2)cc1	-	.	-	-	-	-
Cc1cc(N/N=C/c2cccc(Cl)c2)nc(NCc2ccccc2)n1	-	-	15	-	-	-
N#CC(C#N)=NNc1ccc(S(=O)(=O)N2CCCCC2)cc1	-	-	12.0	-	-	-
COC(=O)c1nccnc1N	.	.	14	.	.	.
Cc1cccc(NC(=O)C2CCN(S(=O)(=O)c3cccc4cccnc34)CC2)n1	-	-	-	-	-	-
Cc1nn(C(C)C(=O)NCCCc2ccccc2)c(=O)c2nn(-c3ccccc3)c(C)c12 (centres undefined)	-	.	-	-	-	-
Cc1cc(C)c2c(N)c(C(=O)Nc3ccc([N+](=O)[O-])cc3)sc2n1	-	.	-	-	-	-
COc1cccc(OCC(O)CN2CCC(CN3C(=O)c4cccc5cccc(c45)C3=O)CC2)c1 (centres undefined)	-	-	-	-	-	62.8
C(=N\Nc1nnnn1-c1ccccc1)/c1ccncc1	-	-	-	.	.	-
O=c1ccc(-c2nc3ccccc3n2Cc2ccccc2Cl)c[nH]1	-	-	-	.	-	-
O=C(CNC(=O)C1CCCCC1)NCc1ccco1	-	.	-	-	-	-
O=C(NCCc1c[nH]c2ccccc12)C(=O)Nc1ccccc1	-	-	-	-	81	-
O=C(CCNC(=O)C1CCN(S(=O)(=O)c2ccc(F)cc2)CC1)Nc1ccccc1	-	.	-	-	-	-
Cc1noc(C)c1C(=O)OCC(=O)NC(=O)NC12CC3CC(CC(C3)C1)C2	-	81	-	-	-	-
CCN(C[C@H]1N[C@@](CC)(C(=O)OC)[C@H]2C(=O)N(C)C(=O)[C@@H]12)C(=O)COC	-	.	-	.	.	.
O=C(NNc1ccccc1)c1ccc(Cl)c(Cl)c1	.	.	-	.	.	.
Cc1ccc(O)c(C2=Nc3ccccc3N=C(c3cccc([N+](=O)[O-])c3)C2)c1	-	-	-	-	-	-
O=C(Nc1cccc(N2CCCC2)c1)c1cccs1	-	-	-	-	-	57
O=C(CSc1nc2ccccc2c(=O)n1-c1ccc(Cl)cc1)c1ccco1	-	74.0	-	-	-	-
SMILES	PREPL inhibitor	CHOP inh	GRIN3A LBD mod	Beta apoptosis	CSC inhib	T cruzi repl
N#Cc1cc(C(=O)c2cc(Cl)ccc2O)cn(-c2ccccc2)c1=O	-	-	-	-	-	-
O=[N+]([O-])c1ccc(N/N=C/c2ccccc2)c(F)c1	-	-	36	-	-	-
CCOC(=O)N1CCC(N2C(=O)c3ccc(C(=O)Nc4cccc(OC)c4)cc3C2=O)CC1	-	.	10.6	-	-	-
CCOc1cccc(C(=O)Nc2cccc(C(C)=O)c2)c1	-	-	-	-	-	-
CC(C)CCCN1C(N(C)C)=NC[C@@H]1Cc1ccccc1	-	.	-	-	-	.
Cc1cccn2c(=O)c3cc(C(=O)NC4CCCC4)c(=N)n(Cc4ccc(F)cc4)c3nc12	-	.	-	-	-	-
Cc1ccc2c(c1)Sc1c(ccc3ccccc13)N2	-	-	-	103.9	-	-
CN1/C(=C/C(=S)NC(=O)C2CCC2)C(C)(C)c2ccccc21	-	-	-	-	-	-
CC(C)C(=O)NC(c1cccc([N+](=O)[O-])c1)c1ccc2cccnc2c1O (centres undefined)	-	.	-	.	99.7	-
CCc1nc(NC(=O)c2sc(C)nc2C)sc1C(=O)OC	-	.	-	-	-	-
Cc1[nH]n(-c2ccccc2)c(=O)c1/C=N/NC(=O)c1ccc(O)cc1O	-	.	10.2	.	.	-
S=c1[nH]nc(-c2cc(-c3ccco3)[nH]n2)n1-c1ccccc1	-	-	-	-	-	-
CN(CCC1CCCCO1)C(=O)CCc1nnc(C2CCCCC2)o1 (centres undefined)	-	-	-	-	-	-
Cc1ccc(NC(=O)CSc2ncn(-c3ccccc3)n2)cc1C	-	-	22	.	-	-
CCCCN1C(=O)C(C#N)CC2=C1CC(C)(C)CC2=O (centres undefined)	.	.	-	.	.	.
COc1ccc(S(=O)(=O)N2CCOCC2)cc1NC(=O)COc1ccc(C)cc1	-	.	18	-	-	.
O=C(c1cc(-c2ccncc2)nc2ccc(Cl)cc12)N1CCN(Cc2ccc3c(c2)OCO3)CC1	-	-	-	-	-	71.7
O=C(Nc1ccccc1)NC1CCN(Cc2c(F)cccc2Cl)CC1	-	-	-	-	-	-
CCOC(=O)C1(C(=O)OCC)NC(=O)CC1CC(C)C (centres undefined)	.	.	-	.	.	.
O=C(COC(=O)C1CSC2(c3ccc(F)cc3)CCC(=O)N12)NC(=O)NC1CCCC1 (centres undefined)	-	73	-	-	-	-
Cc1[nH]c2ccccc2c1C(=O)CSc1nc2cc(S(=O)(=O)N3CCCCC3)ccc2o1	-	-	-	-	-	57
CCN(CC)C(=O)C1CCCN(c2ccccc2[N+](=O)[O-])C1 (centres undefined)	-	-	-	-	-	-
Cc1cc(C)n(-c2ccc3cccc(NS(C)(=O)=O)c3n2)n1	-	74	-	.	87	60
Cc1nccn1CCCNC(=O)C1CCC(=O)N(Cc2ccccc2F)C1 (centres undefined)	-	.	-	.	.	-
COc1ccccc1C(=O)NCCC(=O)NC1CCC(C)CC1 (centres undefined)	-	.	-	-	.	.
CCC(CC)n1[nH]c(=O)cc1N	-	-	14	-	-	-
COc1c(Cl)cc(Cl)cc1/C=N/NC(=O)c1nnn(-c2nonc2N)c1CN1CCC(C)CC1	-	.	12.2	-	-	-

Bioassay records deposited in PubChem BioAssay by several laboratories.
